The list is not random: actives were taken first. Their share in the collection is about 2.4%.
NPY2 pot ag: human NPY-Y2 potentiation or agonism, primary screen | P49146 | cells expressing NPY-Y2, potentiator/agonist read-out | activation, % at 3.6 µM | actives 0.45% (n = 220,000); in the data active = activation above about 27%;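 note: cells stimulated with NPY near EC25 plus isoproterenol at EC100; 0% = vehicle plus submaximal agonist and 100% = vehicle plus saturating agonist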
NPY Y2 blocker: blocks the human neuropeptide Y Y2 receptor; inhibition, % at 2.7 µM; NPY-Y2 expressing cells, antagonist mode; actives 0.99% (n = 140,000); AID 793; P49146; in the data active = inhibition above about 17%;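 note: 0% = vehicle with agonist challenge and 100% = reference antagonist with challenge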
NPY Y1 blocker: blocks the human neuropeptide Y Y1 receptor. P25929. HEK293-CNG Y1 cells, membrane potential fluorescence; NPY at EC95, then isoproterenol. inhibition, % at 3.6 µM. actives 1% (n = 200,000). AID 1040;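 active = inhibition above the campaign mean inhibition of all tested compounds plus 3 SD, cut at about 20% in these data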;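 note: 0% = DMSO wells given NPY plus isoproterenol and 100% = isoproterenol alone without NPY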
Target sequence (P25929 whole entry, looked up): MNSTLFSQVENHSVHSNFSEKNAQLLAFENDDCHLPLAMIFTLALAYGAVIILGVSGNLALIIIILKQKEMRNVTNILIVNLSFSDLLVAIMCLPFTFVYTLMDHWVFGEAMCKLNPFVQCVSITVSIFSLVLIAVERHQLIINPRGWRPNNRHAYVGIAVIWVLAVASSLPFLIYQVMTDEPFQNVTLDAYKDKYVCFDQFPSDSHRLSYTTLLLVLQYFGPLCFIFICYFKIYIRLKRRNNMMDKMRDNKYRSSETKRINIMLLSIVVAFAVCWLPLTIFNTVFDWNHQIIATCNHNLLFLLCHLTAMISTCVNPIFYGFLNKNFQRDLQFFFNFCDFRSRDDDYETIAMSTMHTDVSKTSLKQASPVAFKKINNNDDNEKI
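Material: HEK293 cells co-expressing NPY Y1 receptor and cyclic-nucleotide gated channel. Timing: compound incubation 1 h at room temperature, readout 45 min post-stimulation. Signal: fluorescence, membrane potential probe.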
NPY-Y1 PAM-ag: potentiators or agonists of human neuropeptide Y receptor Y1; actives 0.37% (n = 220,000); NPY-Y1 expressing cells, potentiator/agonist activation; activation, % at 3.6 µM; in the data active = activation above about 33%, passing the limit was not always enough;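 note: cells stimulated with NPY at EC10 then isoproterenol at EC100; 0% = low agonist plus stimulus and 100% = saturating agonist plus stimulus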
S1P4 antag: antagonists of human S1P4 receptor. O95977. S1P4-expressing cells, antagonist mode, reporter read-out. inhibition, % at 4.98 µM. actives 0.26% (n = 220,000); in the data active = inhibition above about 29%;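 note: 0% = wells stimulated with agonist and 100% = vehicle wells without agonist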
S1P4 agonist: human S1P4 receptor agonism; O95977; S1P4-expressing cell line, agonist reporter assay; activation, % at 4.98 µM; actives 0.35% (n = 220,000); in the data active = activation above about 11%;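 note: 0% = DMSO vehicle and 100% = reference agonist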
* = called active by the depositor.

For Cc1ccn2c(Nc3ccccc3C)c(-c3cccnc3)nc2c1 the results were NPY2 pot ag 53*, NPY Y1 blocker 0, NPY-Y1 PAM-ag 61*, S1P4 antag -5 and S1P4 agonist 3.
`NS(=O)(=O)c1ccc(NC(=O)COC(=O)CCc2ccccc2)cc1` gave NPY2 pot ag 7, NPY-Y1 PAM-ag 29, S1P4 antag 4 and S1P4 agonist 1.
`COC(=O)c1ccc(N2C(=O)C3CC(C)=C(C)CC3C2=O)cc1` (centres undefined) gave NPY2 pot ag -9, NPY Y1 blocker -3, NPY-Y1 PAM-ag -3, S1P4 antag 11 and S1P4 agonist -1.
Screening CCOc1ccc(N(CC(=O)NC(C(C)C)C(C)C)S(=O)(=O)c2ccc(OC)c(OC)c2)cc1 returned NPY2 pot ag -17, NPY Y1 blocker 2, NPY-Y1 PAM-ag -11, S1P4 antag -8 and S1P4 agonist 0.
`CO/N=C/C(=N\Nc1ccccc1)C(=O)c1ccccc1` gave NPY2 pot ag -2, NPY Y1 blocker 14, NPY-Y1 PAM-ag 3, S1P4 antag -19 and S1P4 agonist 2.
Screening CC(C)C[C@H](NC(=O)N1CCCCCC1)C(=O)O returned NPY2 pot ag 4, NPY-Y1 PAM-ag 4, S1P4 antag 2 and S1P4 agonist 3.
Screening Cc1ccccc1N1CCN(CCCN2C(=O)CC(=C(c3ccccc3)c3ccccc3)C2=O)CC1 returned NPY2 pot ag 99*, NPY Y2 blocker 4, NPY Y1 blocker -19, NPY-Y1 PAM-ag 105*, S1P4 antag -2 and S1P4 agonist -6.
CC(C)(C)c1ccc(CN2C3=NCCCN3c3ccccc32)cc1 was read as NPY2 pot ag -35, NPY Y2 blocker 20*, NPY Y1 blocker 25*, NPY-Y1 PAM-ag -63, S1P4 antag 26 and S1P4 agonist 1.
O=C(N/N=C/c1ccc(-c2ccc(Br)cc2)o1)c1ccc2c(c1)OCO2 was read as NPY2 pot ag 0, NPY Y1 blocker 21*, NPY-Y1 PAM-ag -8, S1P4 antag 1 and S1P4 agonist 0.
Screening Cc1ccc(OCCN2C(=O)C(=O)c3cc(C)ccc32)cc1 returned NPY2 pot ag -24, NPY Y1 blocker 21*, NPY-Y1 PAM-ag -18, S1P4 antag 8 and S1P4 agonist 1.
For Cc1ccc(C(=O)N/C(=C\c2ccc(Br)cc2)c2nc(=S)[nH][nH]2)cc1 the results were NPY2 pot ag 21, NPY Y2 blocker -5, NPY Y1 blocker -14, NPY-Y1 PAM-ag 47*, S1P4 antag -22 and S1P4 agonist -1.
For COc1ccccc1Cn1[nH]nnc1=S the results were NPY2 pot ag -3, NPY-Y1 PAM-ag 7, S1P4 antag 4 and S1P4 agonist 1.
For COc1ccc(C(=O)Nc2ccc3c(c2)C(=O)c2ccccc2C3=O)cc1OC the results were NPY2 pot ag -5, NPY Y2 blocker 0, NPY Y1 blocker 2, NPY-Y1 PAM-ag -3, S1P4 antag -23 and S1P4 agonist 0.
Screening N=c1n(CCN2CCCCC2)c2ccccc2n1CC(O)COc1ccccc1 (centres undefined) returned NPY2 pot ag -28, NPY Y2 blocker 60*, NPY Y1 blocker 49*, NPY-Y1 PAM-ag -75, S1P4 antag 15 and S1P4 agonist -1.
CCCCn1c(=N)n(CC(O)COc2ccc(C)cc2)c2ccccc21 (centres undefined) was read as NPY2 pot ag -16, NPY Y2 blocker 47*, NPY Y1 blocker 61*, NPY-Y1 PAM-ag -32, S1P4 antag 20 and S1P4 agonist -1.
For Cc1cc(C(=O)Nc2c[nH]c(=O)[nH]c2=O)ccc1[N+](=O)[O-] the results were NPY2 pot ag -8, NPY Y1 blocker 4, NPY-Y1 PAM-ag 15, S1P4 antag -22 and S1P4 agonist -2.
For Cc1c(O)c(CN(C)C)cc2c1oc(=O)c1ccccc12 the results were NPY2 pot ag 51*, NPY-Y1 PAM-ag 84*, S1P4 antag 6 and S1P4 agonist 2.
Screening COc1ccc(S(=O)(=O)Nc2cccc(Cl)c2)cc1OC returned NPY2 pot ag 58*, NPY Y2 blocker 0, NPY Y1 blocker -15, NPY-Y1 PAM-ag 68*, S1P4 antag 0 and S1P4 agonist 1.

Screening data from PubChem.
